The whole screen tested about 1,600 compounds, of which about 500 (31%) were called active. These entries were drawn from the full list. A number with no mark means an inactive call.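 How the source made its calls: active means inhibition above the mean of all tested compounds plus 3 SD, cutoff set per campaign (cut at about 36% in these data); inactive means the rest.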
test system: Hepatitis C virus NS3 helicase; test: HCV NS3 helicase inhibitors, retest, confirmation, biochemical, Cy5 molecular beacon fluorescence, triplicate (AID 1943); details: NS3 helicase DNA unwinding, at 10.9 µM, hits give high values
Method in brief: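 Assay system: HCV NS3 helicase fragment enzyme; also added: Quenchable beacon DNA duplex and ATP; schedule: compound added before ATP, reads at 0 and 60 min, 25 °C; measured by: Cy5 fluorescence quenching by beacon hairpin; control set: DMSO and thioflavine S wells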

Compound | inhibition
O=C1NN(c2ccccc2)C(=O)/C1=C/c1ccc(-c2cccc(C(=O)O)c2)o1 | 54.1% (active)
COc1cc(C2C(C(=O)c3ccco3)=C(O)C(=O)N2c2cc(C)on2)ccc1OCc1ccccc1 (centres undefined) | 110% (active)
O=C(CCl)NNc1cccc(Cl)n1 | -2.17%
CCOC(=O)C1=C(O)/C(=C/c2cc(C)n(-c3ccccc3)c2C)N=C1C | -7.36%
Cc1ccc(C)c(-n2c(SCC(=O)O)nc3sc4c(c3c2=O)CCCC4)c1 | 22.2%
CC(=O)C1=C(O)C(=O)N(c2ccc(Br)cc2)C1c1ccc([N+](=O)[O-])cc1 (centres undefined) | 46.5% (active)
CN(C)c1ccc(N/C=C/C(=O)C(F)(F)F)cc1 | 2.03%
CC(Oc1ccccc1)C(=O)Nc1oc(-c2ccco2)c(-c2ccco2)c1C#N (centres undefined) | 61.5% (active)
O=C(N/N=C/c1ccco1)c1csc2c1CCCC2 | -9.79%
O=c1[nH]c(/C=C\c2cccc(C(F)(F)F)c2)nc(O)c1[N+](=O)[O-] | -7.2%
Cc1ccc(OCC(=O)c2cc(C)n(Cc3ccco3)c2C)c([N+](=O)[O-])n1 | -9.23%
O=C(N/N=C/c1ccc([N+](=O)[O-])o1)c1cn(-c2ccccc2)nc1-c1ccc(F)cc1 | -4.3%
Cc1ccc(C2=N/C(=C\c3ccc(OS(=O)(=O)c4ccc(C)cc4)cc3)C(=O)O2)cc1 | 27.4%
Cc1cc(O)c(C(=O)/C=C/c2c(F)c(F)c(F)c(F)c2F)c(=O)o1 | 69.6% (active)
COc1cccc(C(=O)CC(=O)C(=O)Nc2ccc([N+](=O)[O-])cc2C)c1 | 16.8%
Nc1ccc2nc3c(=O)[nH]c(=S)[nH]c3nc2c1 | 2.58%
COc1cccc(CNC(=O)c2nnn(CC(=O)Nc3cc(Cl)ccc3C)c2N)c1 | 3.98%
CCOc1ccc(C(C(=O)NCCOC)N(CCOC)C(=O)CCC(=O)Nc2ccccn2)cc1 (centres undefined) | -12.9%
CSc1c(SCc2ccccc2)cnn(Cc2ccccc2)c1=O | -8.85%
Cc1cc(C)c2nc(-c3ccco3)cc(C(=O)O)c2c1 | 79.1% (active)
COc1ccc(NC(=O)CSc2ccc(-c3ccco3)nn2)c(OC)c1 | -10.9%
CCOC(=O)c1ccccc1N1C(=O)C2Sc3[nH]c(=O)sc3C(/C=C/c3ccccc3)C2C1=O (centres undefined) | 44.1% (active)
CC(C)c1ccc(C2C(C(=O)c3ccco3)=C(O)C(=O)N2CC2CCCO2)cc1 (centres undefined) | -11.7%
Cc1ccc(SC(CC(=O)c2ccc(C(C)(C)C)cc2)C(=O)O)cc1 (centres undefined) | 74.6% (active)
CNS(=O)(=O)c1cccc(C(=O)NC2CCCc3ccccc32)c1 (centres undefined) | -10.8%

Compound | inhibition
O=C1N/C(=C/c2cccn2-c2ccccc2)C(=O)N1c1cccc(Cl)c1 | 6.32%
Cc1ccc(C(=O)O)cc1-c1ccc(/C=C2\SC(=O)N(CC(=O)Nc3ccc4c(c3)OCO4)C2=O)o1 | 63.1% (active)
CCOC(=O)c1nnn(-c2nc(OC)nc(N(C)C)n2)c1-c1ccccc1 | -9.79%
COc1ccccc1N1CCN(C(=O)CCS(=O)(=O)c2ccc3c(c2)NC(=O)C(C)S3)CC1 (centres undefined) | -19.2%
S=C(NCCc1ccccc1)N1CCCCC1 | -9.72%
COc1ccc(C)cc1-n1nnnc1SCC(=O)c1cc(C)n(Cc2ccco2)c1C | 6.51%
O=c1nc2s/c(=C\c3ccco3)c(=O)n2nc1Cc1ccccc1 | -17.8%
COC(=O)COc1ccc2c(c1C)O/C(=C\c1ccco1)C2=O | -7.55%
Cc1[nH]n(C(N)=S)c(=O)c1N=Nc1ccc(Cl)cc1Cl | 10.9%
CCOc1ccc(C2C3=C(CCCC3=O)N(CC(=O)O)C3=C2C(=O)CCC3)cc1 | -13.6%
COCCNC(=O)Nc1ccc2nc(-c3ccco3)c(-c3ccco3)nc2c1 | 43.5% (active)
Clc1ccccc1CSc1nnc(-c2ccco2)c(-c2ccco2)n1 | 72% (active)
Cc1ccc(S(=O)(=O)N/N=C\c2cc3c(cc2[N+](=O)[O-])OCO3)cc1 | -12%
COc1ccc(/C=C(\NC(=O)c2ccc(OCC(C)C)cc2)C(=O)OCc2ccco2)cc1 | 11.2%
O=C1C=CC(=O)N1c1ccc(N2CCCCC2)cc1 | -18.6%
Cc1ccc(C(CC(=O)O)Nc2nc(N3CCCCC3)nc(N3CCCCC3)n2)cc1 (centres undefined) | 79% (active)
COc1cc(C2CC(=O)N3CN(Cc4ccccc4)CSC3=C2C#N)ccc1OCc1ccccc1 (centres undefined) | 25%
COc1ccccc1C1/C(=C(/O)c2ccc(OC(C)C)cc2)C(=O)C(=O)N1c1cc(C)on1 (centres undefined) | -6.81%
CCOC(=O)c1c(-c2ccccc2)oc2cc(Br)c(O)c(C=O)c12 | 36.3% (active)
Brc1ccccc1C1Nc2cccc3cccc(c23)N1 | -7.38%
CCSc1nsc(NC(=O)Nc2cccc(C(C)=O)c2)n1 | -4.64%
Cc1cccc(NC(=O)c2sc3nc4c(c(-c5ccco5)c3c2N)CCC4)c1 | -20.1%
CCC1C/C(=C/c2cccs2)C(=O)/C(=C/c2cccs2)C1 (centres undefined) | -12.8%
Cc1nn2c(c1-c1ccccc1)N=C(c1ccco1)CC2c1ccccc1 (centres undefined) | -12.4%
Cc1ccc(C2Nc3cccc4cccc(c34)N2)cc1 | -28.1%

Compound | inhibition
N#C/C=C(/c1ccc(F)cc1)N1CCOCC1 | -4.32%
COc1ccc(OCC(=O)Nc2nnc(-c3ccco3)s2)cc1 | -10.9%
O=C(c1cccc(-n2cccc2)c1)N1CCN(S(=O)(=O)c2ccc(F)cc2)CC1 | -4.73%
CC(C)c1ccc(Nc2nnc(SCC(=O)c3nnc(-c4ccccc4)o3)s2)cc1 | 89.1% (active)
COc1cc(/C=C2/C(=O)NN(c3cccc(Cl)c3)C2=O)cc(Br)c1O | 57.7% (active)
COc1ccc(/C=C/C(=O)c2cc(Br)ccc(=O)c2O)cc1 | 82.1% (active)
Cc1ccc(/C=C/C(=O)Nc2ccc([N+](=O)[O-])c(NC(=O)/C=C/c3ccc(C)o3)c2)o1 | 62.1% (active)
Cc1occc1C(=O)N/N=C/c1ccc(-c2cccc([N+](=O)[O-])c2)o1 | -10.4%
O=[N+]([O-])c1cc(Cl)cc(/C=N/NC(=S)Nc2cc(S(=O)(=O)N3CCOCC3)ccc2Cl)c1O | 94.9% (active)
Cc1ccc(S(=O)(=O)NCCC(c2ccccc2)c2ccccc2)cc1C(=O)O | 55.2% (active)
Cc1ccc(-c2nn(-c3ccccc3)cc2/C=C2\SC(=S)N(CCCCCC(=O)O)C2=O)o1 | 84.6% (active)
Fc1ccc(-c2ccc(-c3nn4c(-c5ccco5)nnc4s3)o2)cc1 | 12%
Cc1ccccc1Nc1nnc(SCC(=O)c2cc3ccccc3o2)s1 | -10.8%
NS(=O)(=O)c1ccc(-c2ccc(/C=C3\SC(=O)NC3=O)o2)cc1 | -18.5%
CC(=O)Oc1cccc(N2C(=O)CC(Nc3ccc(N4CCOCC4)cc3)C2=O)c1 (centres undefined) | -24.2%
CS(=O)(=O)c1ccc2c(c1)SC1=NC(=O)/C(=C/c3ccco3)C(=N)N12 | 22.5%
CC(=O)Nc1ccc(Nc2c3ccccc3nc3ccccc23)cc1 | 2.42%
O=C(CCCN1C(=O)/C(=C\c2ccco2)SC1=S)Nc1cccc2ccccc12 | 73.3% (active)
COc1ccc(/C=C2\SC(=S)N(CCC(=O)Nc3cccc(C(=O)O)c3)C2=O)cc1OC | 52.9% (active)
O=c1c2c(-c3ccccc3)ccnc2[nH]n1-c1ccccc1 | -13.5%
CS/C(=C\C(=O)c1ccco1)Nc1ccccc1Cl | -6.86%
CC1=NN(c2ccc(Cl)c(C(=O)O)c2)C(=O)/C1=C/c1ccc(-c2ccccc2[N+](=O)[O-])o1 | 73.3% (active)
c1ccc(CSc2nnc(-c3ccco3)c(-c3ccco3)n2)cc1 | 67% (active)
CCN(CC)CCOc1ccc2c(c1)C(=NNC(=O)c1ccccn1)c1cc(OCCN(CC)CC)ccc1-2 | 37.9% (active)
